Data from publication PMC6045484 (ACS Omega, 2018).
Values after ≈ are worked out from the molar mass of the structure shown.

Experiments:
[1] = tested on: SA (ATCC29213); assay: in vitro antibacterial activity; format: cell-based; conditions: Staphylococcus aureus; highest test concentration 20 μg/mL
How it was run: (§1)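 Test compound serially diluted in 20% DMSO/saline and plated in duplicate, up to 20 μg/mL. Inoculum in cation-adjusted Mueller–Hinton broth, pH 7.3, set by OD630 to 5 × 10^5 CFU/mL. Incubated 16–20 h at 35 °C; 530 nm read before and after. IC50 is 50% growth inhibition; MIC is no detectable growth. MBC from clear wells subcultured on agar. Ciprofloxacin control.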

[2] = tested on: SK-MEL, KB, BT-549, SK-OV-3, VERO and LLC-PK1 cells; assay: cytotoxicity, neutral red uptake assay; format: cell-based, mammalian; conditions: highest test concentration 4760 ng/mL
How it was run: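 Cells seeded at 25 000/well and allowed 24 h to reach confluence. Test compound was then added and incubated 48 h. Viable cells were counted by a modified neutral red uptake method. The panel was four human cancer lines and two noncancerous mammalian kidney lines. Doxorubicin served as positive control and DMSO as negative control.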

[3] = tested on: C. albicans ATCC90028; assay: in vitro antifungal activity; format: cell-based, Candida albicans
How it was run: (§2)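 Modified NCCLS broth method in Sabouraud dextrose. Inoculum set by OD630 to 1.5 × 10^3 CFU/mL. Test compound serially diluted in 20% DMSO/saline, duplicate wells, up to 20 μg/mL. Incubated 70–74 h at 35 °C; 530 nm read before and after. IC50 is 50% growth inhibition; MIC is no detectable growth. MFC from clear wells subcultured on agar. Amphotericin B control.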

[4] = tested on: A. fumigatus ATCC 90906; assay: in vitro antifungal activity; format: cell-based, Aspergillus fumigatus
How it was run: as §2

[5] = tested on: MRSA (ATCC33591); assay: in vitro antibacterial activity; format: cell-based, methicillin-resistant Staphylococcus aureus; conditions: methicillin-resistant S. aureus; highest test concentration 20 μg/mL
How it was run: as §1

[6] = tested on: C. neoformans ATCC90113; assay: in vitro antifungal activity; format: cell-based, Cryptococcus neoformans
How it was run: as §2

[7] = tested on: C. krusei ATCC6258; assay: in vitro antifungal activity; format: cell-based, Candida krusei
How it was run: as §2

[8] = tested on: M. intracellulare (ATCC23068); assay: in vitro antibacterial activity, modified alamarBlue procedure; format: cell-based, Mycobacterium intracellulare; conditions: highest test concentration 20 μg/mL
How it was run: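 Modified alamarBlue microplate method. Test compound serially diluted in 20% DMSO/saline, duplicate wells, up to 20 μg/mL. Inoculum 2.0 × 10^6 CFU/mL in Middlebrook 7H9 with OADC, pH 7.3, containing 5% alamarBlue. Incubated 70–74 h at 37 °C, 10% CO2; fluorescence 544ex/590em read before and after. MIC: no blue-to-pink change. MBC by subculturing blue wells on agar. Ciprofloxacin control.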

[9] = tested on: P. falciparum (D6); assay: in vitro antimalarial activity, plasmodial LDH; format: cell-based, Plasmodium falciparum; conditions: CQ-sensitive D6 strain, 72 h
[10] = tested on: P. falciparum (W2); assay: in vitro antimalarial activity, plasmodial LDH; format: cell-based, Plasmodium falciparum; conditions: CQ-resistant W2 strain, 72 h
How it was run: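 P. falciparum-infected erythrocytes (2% parasitemia, 2% hematocrit) in RPMI 1640 with 10% human serum and 60 μg/mL amikacin. Exposed to test compound dilutions for 72 h at 37 °C under 90% N2/5% O2/5% CO2. LDH measured with Malstat reagent (30 min, room temperature), then NBT/PES for 1 h in the dark, stopped with 5% acetic acid, read at 650 nm. IC50 from dose-response curves.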

[11] = tested on: L. donovani promastigotes; assay: in vitro antileishmanial activity, alamarBlue assay; format: cell-based, Leishmania donovani; conditions: promastigotes, 48 h
[12] = tested on: C. glabrata ATCC90030; assay: in vitro antifungal activity; format: cell-based, Candida glabrata
How it was run: as §2

CCCCCCOc1c(OC)cc(NC(C)CCCNC(=O)C2CCCN2)c2nc(C(C)(C)C)ccc12 (stereo not drawn) [compound 103, N-(4-(2-tert-Butyl-5-(hexyloxy)-6-methoxyquinolin-8-lamino)pentyl)pyrrolidine-2-carboxamide]
IC50 (concentration that affords 50% growth inhibition), SA [1]: 2.89 µg/mL (≈ 5.64 µM) | MBC (minimum bactericidal concentration), SA [1]: 10.00 µg/mL (≈ 19.5 µM) | MIC, SA [1]: 5.00 µg/mL (≈ 9.75 µM) | cytotoxicity CTX [2]: NC (NC, not cytotoxic up to 4760 ng/mL (4.76 μg/mL)) | C. albicans IC50 [3]: 11.54 µg/mL | C. albicans MFC [3]: 20.00 µg/mL | C. albicans MIC [3]: 20.00 µg/mL | A. fumigatus IC50 [4]: NA (NA, no activity at the highest test concentration of 20 μg/mL) | A. fumigatus MFC [4]: NA (NA, no activity at the highest test concentration of 20 μg/mL) | A. fumigatus MIC [4]: NA (NA, no activity at the highest test concentration of 20 μg/mL) | IC50 (concentration that affords 50% growth inhibition), MRSA [5]: 2.64 µg/mL (≈ 5.15 µM) | MBC (minimum bactericidal concentration), MRSA [5]: 20.00 µg/mL (≈ 39 µM) | MIC, MRSA [5]: 5.00 µg/mL (≈ 9.75 µM) | C. neoformans IC50 [6]: 1.49 µg/mL | C. neoformans MFC [6]: 2.50 µg/mL | C. neoformans MIC [6]: 2.50 µg/mL | C. krusei IC50 [7]: 8.76 µg/mL | C. krusei MFC [7]: 10.00 µg/mL | C. krusei MIC [7]: 10.00 µg/mL | IC50 (concentration that affords 50% growth inhibition), M. intracellulare [8]: 5.94 µg/mL (≈ 11.6 µM) | MBC (minimum bactericidal concentration), M. intracellulare [8]: 10.00 µg/mL (≈ 19.5 µM) | MIC, M. intracellulare [8]: 10.00 µg/mL (≈ 19.5 µM) | P. falciparum (D6) IC50 [9]: 4 µg/mL | P. falciparum (W2) IC50 [10]: 2.7 µg/mL | L. donovani IC50 [11]: 4.0 µg/mL | L. donovani IC90 [11]: 6.8 µg/mL | C. glabrata IC50 [12]: 8.91 µg/mL | C. glabrata MFC [12]: 10.00 µg/mL | C. glabrata MIC [12]: 10.00 µg/mL

CCCCCCCOc1c(OC)cc(NC(C)CCCNC(=O)C2CCCN2)c2nc(C(C)(C)C)ccc12 (stereo not drawn) [compound 113, N-(4-(2-tert-Butyl-5-(heptyloxy)-6-methoxyquinolin-8-lamino)pentyl)pyrrolidine-2-carboxamide]
IC50 (concentration that affords 50% growth inhibition), SA [1]: 3.52 µg/mL (≈ 6.68 µM) | MBC (minimum bactericidal concentration), SA [1]: 10.00 µg/mL (≈ 19 µM) | MIC, SA [1]: 10.00 µg/mL (≈ 19 µM) | cytotoxicity CTX [2]: NC (NC, not cytotoxic up to 4760 ng/mL (4.76 μg/mL)) | C. albicans IC50 [3]: NA (NA, no activity at the highest test concentration of 20 μg/mL) | C. albicans MFC [3]: NA (NA, no activity at the highest test concentration of 20 μg/mL) | C. albicans MIC [3]: NA (NA, no activity at the highest test concentration of 20 μg/mL) | A. fumigatus IC50 [4]: NA (NA, no activity at the highest test concentration of 20 μg/mL) | A. fumigatus MFC [4]: NA (NA, no activity at the highest test concentration of 20 μg/mL) | A. fumigatus MIC [4]: NA (NA, no activity at the highest test concentration of 20 μg/mL) | IC50 (concentration that affords 50% growth inhibition), MRSA [5]: 3.16 µg/mL (≈ 6 µM) | MBC (minimum bactericidal concentration), MRSA [5]: 20.00 µg/mL (≈ 38 µM) | MIC, MRSA [5]: 5.00 µg/mL (≈ 9.49 µM) | C. neoformans IC50 [6]: 2.93 µg/mL | C. neoformans MFC [6]: 5.00 µg/mL | C. neoformans MIC [6]: 5.00 µg/mL | C. krusei IC50 [7]: NA (NA, no activity at the highest test concentration of 20 μg/mL) | C. krusei MFC [7]: NA (NA, no activity at the highest test concentration of 20 μg/mL) | C. krusei MIC [7]: NA (NA, no activity at the highest test concentration of 20 μg/mL) | IC50 (concentration that affords 50% growth inhibition), M. intracellulare [8]: 16.67 µg/mL (≈ 31.6 µM) | MBC (minimum bactericidal concentration), M. intracellulare [8]: 20.00 µg/mL (≈ 38 µM) | MIC, M. intracellulare [8]: 20.00 µg/mL (≈ 38 µM) | P. falciparum (D6) IC50 [9]: 2.4 µg/mL | P. falciparum (W2) IC50 [10]: 1.5 µg/mL | L. donovani IC50 [11]: 3.8 µg/mL | L. donovani IC90 [11]: 7 µg/mL | C. glabrata IC50 [12]: NA (NA, no activity at the highest test concentration of 20 μg/mL) | C. glabrata MFC [12]: NA (NA, no activity at the highest test concentration of 20 μg/mL) | C. glabrata MIC [12]: NA (NA, no activity at the highest test concentration of 20 μg/mL)

CCCCCCCCOc1c(OC)cc(NC(C)CCCNC(=O)C(N)CCCN)c2nc(C(C)(C)C)ccc12 (stereo not drawn) [compound 118, 2,5-Diamino-N-(4-(2-tert-butyl-6-methoxy-5-(octyloxy)quinolin-8-lamino)pentyl)-pentanamide]
IC50 (concentration that affords 50% growth inhibition), SA [1]: NA (NA, no activity at the highest test concentration of 20 μg/mL) | MBC (minimum bactericidal concentration), SA [1]: NA (NA, no activity at the highest test concentration of 20 μg/mL) | MIC, SA [1]: NA (NA, no activity at the highest test concentration of 20 μg/mL) | cytotoxicity CTX [2]: NC (NC, not cytotoxic up to 4760 ng/mL (4.76 μg/mL)) | C. albicans IC50 [3]: 19.95 µg/mL | C. albicans MFC [3]: >20 µg/mL | C. albicans MIC [3]: >20 µg/mL | A. fumigatus IC50 [4]: NA (NA, no activity at the highest test concentration of 20 μg/mL) | A. fumigatus MFC [4]: NA (NA, no activity at the highest test concentration of 20 μg/mL) | A. fumigatus MIC [4]: NA (NA, no activity at the highest test concentration of 20 μg/mL) | IC50 (concentration that affords 50% growth inhibition), MRSA [5]: NA (NA, no activity at the highest test concentration of 20 μg/mL) | MBC (minimum bactericidal concentration), MRSA [5]: NA (NA, no activity at the highest test concentration of 20 μg/mL) | MIC, MRSA [5]: NA (NA, no activity at the highest test concentration of 20 μg/mL) | C. neoformans IC50 [6]: 4.93 µg/mL | C. neoformans MFC [6]: >20 µg/mL | C. neoformans MIC [6]: >20 µg/mL | C. krusei IC50 [7]: 15.36 µg/mL | C. krusei MFC [7]: >20 µg/mL | C. krusei MIC [7]: >20 µg/mL | IC50 (concentration that affords 50% growth inhibition), M. intracellulare [8]: 7.71 µg/mL (≈ 13.8 µM) | MBC (minimum bactericidal concentration), M. intracellulare [8]: >20 µg/mL | MIC, M. intracellulare [8]: >20 µg/mL | P. falciparum (D6) IC50 [9]: NA (NA, not active) | P. falciparum (W2) IC50 [10]: NA (NA, not active) | L. donovani IC50 [11]: 26.61 µg/mL | L. donovani IC90 [11]: 37.9 µg/mL | C. glabrata IC50 [12]: 8.05 µg/mL | C. glabrata MFC [12]: >20 µg/mL | C. glabrata MIC [12]: >20 µg/mL
